Publication PMC4681442 (Angewandte Chemie (International ed. in English), 2015)

Experiments:
PC-12 cells = conditions: cisplatin; cited from earlier work
HS-5 cells = test: Cytotoxicity to HS-5 cells; type: cell-based; conditions: cisplatin (Figure S16)
A2780 cells = test: Cell viability; type: cell-based; conditions: CDDP without adding D-1, 72 h
Summary of the method: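 MTT assay (mitochondrial reductase activity) in cisplatin-sensitive A2780 and cisplatin-resistant A2780cis cells. Cells were incubated 72 h with precursor alone, cisplatin alone, or both together. Viability was expressed relative to untreated control, with significance thresholds p≤0.001 and p≤0.0001.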

SKOV3 cells = test: Cell viability; type: cell-based; conditions: CDDP 6 μg/mL alone

In the case of [NH2][Pt]([NH2])([Cl])[Cl] [CDDP, cisplatin], the “inhibition of PC-12 cells” value (PC-12 cells) is given as “significantly inhibits”, the “inhibition of HS-5 cells” value (HS-5 cells) is given as “significantly inhibits” and the “cell viability of A2780” value (A2780 cells) is given as “about 38%”. The “inhibition of SKOV3 cells” value (SKOV3 cells; 72 h (Figure 2A)) was 48% and the “cell death of SKOV3 cells” value (SKOV3 cells; 72 h, control experiment with 3) was “about 40%”.
